Measurements reported in ChEMBL document CHEMBL1130284, “Analogues of N alpha-(4-amino-4-deoxypteroyl)-N delta-hemiphthaloyl-L-ornithine (PT523) modified in the side chain: synthesis and biological evaluation” (J Med Chem, 1997).

Key:
A549 = assay: In vitro antitumor activity against A549 human non-small lung carcinoma cells containing 10% fetal bovine serum; format: functional, cell-based
In short: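 Cells plated at 2000-3000/well in RPMI with 10% fetal bovine serum and left to adhere for 24 h at 37 °C in humidified 5% CO2. Drug (0.1-1000 nM) then added for a further 72 h of continuous exposure. Sulforhodamine B staining read-out. Growth taken as % of untreated controls and plotted against log drug concentration to give IC50.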

SCC-25 = assay: In vitro antitumor activity against SCC25 human head and neck squamous carcinoma cells containing 10% fetal bovine serum; format: functional, cell-based
In short: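 Clonogenic assay. Cells kept in Dulbecco's MEM with 10% FBS and hydrocortisone (400 µg/L). Exponential-phase cells preincubated without drug for 48 h, exposed to 0.01-5000 nM for 72 h, then replated in fresh medium. After 14 days, colonies of ≥5 cells stained with crystal violet and counted. Survival taken as % of untreated controls and IC50 estimated from a log-log plot. Replicate plates, at least three separate days.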

[1] = target: T1, Dihydrofolate reductase (Homo sapiens) (UniProt P00374)
T1 sequence (whole entry): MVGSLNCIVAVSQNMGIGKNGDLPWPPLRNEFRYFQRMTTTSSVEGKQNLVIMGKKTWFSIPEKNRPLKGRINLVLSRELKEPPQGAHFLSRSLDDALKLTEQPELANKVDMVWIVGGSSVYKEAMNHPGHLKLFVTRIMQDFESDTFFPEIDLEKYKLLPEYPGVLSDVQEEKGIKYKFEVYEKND

OVCAR-5 = assay: The IC50 value was measured on OVCAR-5 cell line in ovarian tumor type.; format: functional, cell-based; conditions: Homo sapiens
In short: (§1)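 Standard NCI cell-line panel protocol. Cells plated in 96-well format and treated continuously with drug for 48 h. Total protein stained with Sulforhodamine B and IC50 derived.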

HCT-116 = assay: The IC50 value was measured on HCT116 cell line in colon tumor type.; format: functional, cell-based; conditions: Homo sapiens; in short: as §1
UACC-62 = assay: The IC50 value was measured on UACC-62 cell line in melanoma tumor type.; format: functional, cell-based; conditions: Homo sapiens; in short: as §1
NCI-H522 = assay: The IC50 value was measured on NCl-H522 cell line in NSCL tumor type.; format: functional, cell-based; conditions: Homo sapiens; in short: as §1
NCI-H460 = assay: The IC50 value was measured on NCl-H460 cell line in NSCL tumor type; format: functional, cell-based; conditions: Homo sapiens; in short: as §1
Mus musculus [2] = assay: Time to reach 10 mm Tumor size of subcutaneously implanted SCC-VII squamous cell carcinoma in mice; conditions: route subcutaneous
DU-145 = assay: The IC50 value was measured on DU-145 cell line in prostate tumor type.; format: functional, cell-based; conditions: Homo sapiens; in short: as §1
SNB-75 = assay: The IC50 value was measured on SNB-75 cell line in CNS tumor type.; format: functional, cell-based; conditions: Homo sapiens; in short: as §1
UO-31 = assay: The IC50 value was measured on UO-31 cell line in renal tumor type.; format: functional, cell-based; conditions: Homo sapiens; in short: as §1
Mus musculus [3] = assay: Tumor size of subcutaneously implanted SCC-VII squamous cell carcinoma in mice on day 0; conditions: route subcutaneous
MCF7 = assay: The IC50 value was measured on MCF-7 cell line in breast tumor type; format: functional, cell-based; conditions: Homo sapiens; in short: as §1
Mus musculus [4] = assay: Tumor size of subcutaneously implanted SCC-VII squamous cell carcinoma in mice on day 7; conditions: route subcutaneous
SF-268 = assay: The IC50 value was measured on SF-268 cell line in CNS tumor type.; format: functional, cell-based; conditions: Homo sapiens; in short: as §1
SK-MEL-28 = assay: The IC50 value was measured on SKMEL-28 cell line in melanoma tumor type.; format: functional, cell-based; conditions: Homo sapiens; in short: as §1
Mus musculus [5] = assay: Tumor growth delay of subcutaneously implanted SCC-VII squamous cell carcinoma in mice; conditions: route subcutaneous
Malme-3M = assay: The IC50 value was measured on MALME-3M cell line in melanoma tumor type; format: functional, cell-based; conditions: Homo sapiens; in short: as §1
HT-29 = assay: The IC50 value was measured on HT-29 cell line in colon tumor type.; format: functional, cell-based; conditions: Homo sapiens; in short: as §1
SW-620 = assay: The IC50 value was measured on SW-620 cell line in colon tumor type.; format: functional, cell-based; conditions: Homo sapiens; in short: as §1
LOX IMVI = assay: The IC50 value was measured on LOX IMVI cell line in melanoma tumor ty; format: functional, cell-based; conditions: Homo sapiens; in short: as §1
OVCAR-8 = assay: The IC50 value was measured on OVCAR-8 cell line in ovarian tumor type.; format: functional, cell-based; conditions: Homo sapiens; in short: as §1
NCI-H23 = assay: The IC50 value was measured on NCl-H23 cell line in NSCL tumor type.; format: functional, cell-based; conditions: Homo sapiens; in short: as §1
SF-539 = assay: The IC50 value was measured on SF-539 cell line in CNS tumor type.; format: functional, cell-based; conditions: Homo sapiens; in short: as §1
SK-MEL-5 = assay: The IC50 value was measured on SK-MEL-5 cell line in melanoma tumor type.; format: functional, cell-based; conditions: Homo sapiens; in short: as §1
786-0 [6] = assay: The IC50 value was measured on 786-0 cell line in ovarian tumor t; format: functional, cell-based; conditions: Homo sapiens, in the assay text read “renal” for “ovarian”; in short: as §1
ACHN = assay: The IC50 value was measured on ACHN cell line in renal tumor type.; format: functional, cell-based; conditions: Homo sapiens; in short: as §1
HCT-15 = assay: The IC50 value was measured on HCT-15 cell line in colon tumor type.; format: functional, cell-based; conditions: Homo sapiens; in short: as §1
PC-3 = assay: The IC50 value was measured on PC-3 cell line in prostate tumor type.; format: functional, cell-based; conditions: Homo sapiens; in short: as §1
NCI/ADR-RES = assay: The IC50 value was measured on MCF7-ADR cell line in breast tumor type.; format: functional, cell-based; conditions: Homo sapiens; in short: as §1
EKVX = assay: The IC50 value was measured on EKVX cell line in NSCL tumor type.; format: functional, cell-based; conditions: Homo sapiens; in short: as §1
KM12 = assay: The IC50 value was measured on KM-12 cell line in colon tumor type.; format: functional, cell-based; conditions: Homo sapiens; in short: as §1
OVCAR-3 [7] = assay: The IC50 value was measured on OVCAR-3 cell line in ovarian tumor t; format: functional, cell-based; conditions: Homo sapiens; in short: as §1
OVCAR-3 [8] = assay: The IC50 value was measured on OVCAR-3 cell line in ovarian tumor; format: functional, cell-based; conditions: Homo sapiens; in short: as §1
786-0 [9] = assay: The IC50 value was measured on 786-0 cell line in ovarian tumor; format: functional, cell-based; conditions: Homo sapiens, in the assay text read “renal” for “ovarian”; in short: as §1

SMILES | IC50 (A549) [nM] | IC50 (SCC-25) [nM] | IC50/[E] (nM milliunit-1) [1] | IC50 (OVCAR-5) [nM] | IC50 (HCT-116) [nM] | IC50 (UACC-62) [nM] | IC50 (NCI-H522) [nM] | IC50 (NCI-H460) [nM] | Time (Mus musculus [2]) [days] | IC50 (DU-145) [nM] | IC50 (SNB-75) [nM] | IC50 (UO-31) [nM] | Tumor size (Mus musculus [3]) [mm] | IC50 (MCF7) [nM] | Tumor size (Mus musculus [4]) [mm] | IC50 (SF-268) [nM] | IC50 (SK-MEL-28) [nM] | TGD (Mus musculus [5]) [days] | IC50 (Malme-3M) [nM] | IC50 (HT-29) [nM] | also measured
Nc1nc(N)c2nc(CNc3ccc(C(=O)NC(CCCNC(=O)c4ccc(C(=O)O)cc4)C(=O)O)cc3)cnc2n1 (configuration not stated) | 3300 | 72 | 2.8 | – | – | – | – | – | – | – | – | – | – | – | – | – | – | – | – | – | –
Nc1nc(N)c2nc(CNc3ccc(C(=O)NC(CNC(=O)c4ccccc4C(=O)O)C(=O)O)cc3)cnc2n1 (configuration not stated) | 23 | – | 3.5 | – | – | – | – | – | – | – | – | – | – | – | – | – | – | – | – | – | –
Nc1nc(N)c2nc(CNc3ccc(C(=O)NC(CCNC(=O)c4ccccc4C(=O)O)C(=O)O)cc3)cnc2n1 (configuration not stated) | 22 | – | 2.5 | 86 | 5 | 12 | > 1000 | 14 | 9.8 | 34 | > 1000 | 8 | 1.1 | > 1000 | 5.1 | > 100 | > 1000 | 2.6 | > 1000 | 9.8 | IC50 (SW-620): 6.3 nM; IC50 (LOX IMVI): 4.4 nM; IC50 (OVCAR-8): 8.1 nM; IC50 (NCI-H23): 32 nM; IC50 (SF-539): 57 nM; IC50 (SK-MEL-5): 85 nM; IC50 (786-0 [6]): 9.2 nM; IC50 (ACHN): 45 nM; IC50 (HCT-15): 7.2 nM; IC50 (PC-3): 6.7 nM; IC50 (NCI/ADR-RES): > 1000 nM; IC50 (EKVX): 21 nM; IC50 (KM12): > 1000 nM; IC50 (OVCAR-3 [7]): > 1000 nM
Nc1nc(N)c2nc(CNc3ccc(C(=O)NC(CCCNC(=O)c4ccccc4C(=O)O)C(=O)O)cc3)cnc2n1 (configuration not stated) | 1.3 | 0.3 | 2 | 2.5 | 0.3 | 1.8 | 23 | 0.5 | 12 | 9.5 | > 10000 | 5.5 | 2.1 | 3.6 | 6.8 | 2.5 | 4.6 | 5 | 2 | 1.2 | IC50 (OVCAR-3 [8]): > 100 nM; IC50 (786-0 [9]): 0.6 nM; IC50 (SW-620): 1.9 nM; IC50 (LOX IMVI): 0.4 nM; IC50 (OVCAR-8): 2.4 nM; IC50 (NCI-H23): 4.4 nM; IC50 (SF-539): 3.7 nM; IC50 (SK-MEL-5): 6 nM; IC50 (ACHN): 2.4 nM; IC50 (HCT-15): 1.2 nM; IC50 (PC-3): > 100 nM; IC50 (NCI/ADR-RES): 2.7 nM; IC50 (EKVX): 23 nM; IC50 (KM12): 3.2 nM
